# Calls of active or inactive are those of the source. The rule behind the calls is not given here.
# What was measured:
# [1] = tested on: U-251; assay: Cytotoxicity against human U251 cells at 0.002 to 10 uM after 48 hrs by WST1 assay; type: functional, cell-based
# Procedure, shortened: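 U251 cells were plated at 10-15 × 10^2 per well. After 24 h, polyamide was added in 2× media, with a 10–0.002 μM range for the core-less oxime controls. Cells were treated 48 h, then given fresh media for 24 h recovery. WST-1 was read at 450 nm after 30 min, with background correction and normalization to untreated wells.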
# [2] = tested on: LNCaP; assay: Cytotoxicity against human LNCAP cells after 48 hrs by WST1 assay; type: functional, cell-based
# Procedure, shortened: (§1)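 LNCaP cells were seeded at 10-15 × 10^2 per well and allowed to settle 48 h before polyamide was added as 2× media solutions (DMSO <0.1%). After 48 h exposure, media was replaced and cells recovered 24 h. WST-1 was added for 30 min and A450 read. Wells were corrected for media-only background and normalized to untreated controls.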
# [3] = tested on: LNCaP; assay: Cytotoxicity against human LNCAP cells at 0.02 to 50 uM after 48 hrs by WST1 assay; type: functional, cell-based; procedure, shortened: as §1
# [4] = tested on: U-251; assay: Cytotoxicity against human U251 cells after 48 hrs by WST1 assay; settings: U-251, 48 h
# [5] = tested on: U-251; assay: Inhibition of desferrioxamine-induced VEGF mRNA expression in human U251 cells at 0.02 to 0.2 uM by quantitative RT-PCR analysis; type: functional, cell-based
# Procedure, shortened: (§2)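 In U251 cells, induced VEGF mRNA was quantified by real-time RT-PCR after polyamide at 1, 0.2 and 0.02 μM, with DMSO ≤0.1%. Values were normalized to untreated induced cells; uninduced and DMSO-vehicle controls were run alongside.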
# [6] = tested on: LNCaP; assay: Inhibition of desferrioxamine-induced VEGF mRNA expression in human LNCAP cells at 1 to 2 uM by quantitative RT-PCR analysis; type: functional, cell-based
# [7] = tested on: Nucleic Acid; assay: Binding affinity to 14mer DNA assessed as change in melting temperature by spectrophotometry; type: nucleic-acid assay
# Procedure, shortened: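 Thermal melting of 14-mer oligonucleotide duplexes (HRE or ARE sequence) with and without polyamide, read by UV spectrophotometry in 1 cm quartz cuvettes with a thermostatted holder. Buffer was 10 mM sodium cacodylate, 10 mM KCl, 10 mM MgCl2, 5 mM CaCl2, pH 7.0. ΔTm is taken relative to the free duplex.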
# [8] = tested on: LNCaP; assay: Inhibition of desferrioxamine-induced VEGF mRNA expression in human LNCAP cells at 10 uM by quantitative RT-PCR analysis; type: functional
# Procedure, shortened: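 DFO-induced VEGF mRNA was measured in LNCaP cells by quantitative real-time RT-PCR, following the LNCaP PSA protocol but with non-charcoal-stripped FBS. Polyamide doses were 10, 2 and 0.2 μM, with DMSO ≤0.1%. Levels were normalized to untreated induced cells; untreated uninduced and DMSO controls were included.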
# [9] = tested on: Nucleic Acid; assay: Binding affinity to 5'-GTGCATACGTGGGC-3' sequence of DNA assessed as change in melting temperature by spectrophotometry; type: nucleic-acid assay
# [10] = tested on: U-251; assay: Inhibition of desferrioxamine-induced VEGF mRNA expression in human U251 cells at 1 uM by quantitative RT-PCR analysis; type: functional; procedure, shortened: as §2
# [11] = tested on: LNCaP; assay: Cytotoxicity against human LNCAP cells at 5 uM after 48 hrs by WST1 assay; type: functional, cell-based
# [12] = tested on: LNCaP; assay: Selectivity ratio of IC50 for human LNCAP cells to IC50 for inhibition of dihydrotestosterone-induced prostate specific antigen expression in human LNCAP cells; type: functional
# Procedure, shortened: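 Ratio of WST-1 growth-inhibition IC50 (48 h exposure, 24 h recovery, LNCaP) to PSA gene-regulation IC50. The gene-regulation IC50 came from Hill-fitted RT-PCR isotherms in 1 nM DHT-induced LNCaP cells, three independent experiments.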
# [13] = tested on: LNCaP; assay: Inhibition of dihydrotestosterone-induced prostate specific antigen expression in human LNCAP cells by quantitative RT-PCR analysis; type: functional, cell-based
# Procedure, shortened: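 For gene-regulation IC50, DHT (1 nM)-induced LNCaP cells were dosed across 30–0.1 μM or 10–0.03 μM. PSA mRNA was quantified by real-time RT-PCR and normalized to induced untreated cells. Isotherms from three independent experiments were fitted with a modified Hill equation.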
# [14] = tested on: LNCaP; assay: Inhibition of dihydrotestosterone-induced prostate specific antigen expression in human LNCAP cells at 1 uM by quantitative RT-PCR analysis; type: functional, cell-based
# Procedure, shortened: (§3)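 LNCaP cells were induced with 1 nM DHT and PSA mRNA measured by quantitative real-time RT-PCR. Oxime-linked polyamides were given at 5, 1 and 0.1 μM, and unconjugated controls at 5 μM, with DMSO ≤0.1%. Expression was normalized to untreated DHT-induced cells; uninduced and DMSO controls were included.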
# [15] = tested on: LNCaP; assay: Inhibition of dihydrotestosterone-induced prostate specific antigen expression in human LNCAP cells at 5 uM by quantitative RT-PCR analysis; type: functional; procedure, shortened: as §3
# [16] = tested on: Nucleic Acid; assay: Binding affinity to 5'-TTGCAGAACAGCAA-3' sequence of DNA assessed as change in melting temperature by spectrophotometry; type: nucleic-acid assay
# [17] = tested on: LNCaP; assay: Cytotoxicity against human LNCAP cells assessed as cell viability at 0.01 to 30 uM after 48 hrs by WST1 assay; type: functional; procedure, shortened: as §1
# [18] = tested on: LNCaP; assay: Inhibition of dihydrotestosterone-induced prostate specific antigen expression in human LNCAP cells at 0.1 to 5 uM by quantitative RT-PCR analysis; type: functional, cell-based; procedure, shortened: as §3
# [19] = tested on: LNCaP; assay: Cytotoxicity against human LNCAP cells at 0.01 to 30 uM after 48 hrs by WST1 assay; type: functional, cell-based; procedure, shortened: as §1
# [20] = tested on: U-251; assay: Selectivity ratio of inhibition of desferrioxamine-induced VEGF mRNA expression in human LNCAP cells to inhibition of desferrioxamine-induced VEGF mRNA expression in human U251 cells; type: functional
# [21] = tested on: LNCaP; assay: Inhibition of expression in human LNCAP cells at 5 uM by quantitative RT-PCR analysis
smiles,measurement,setting,value
CC(=O)NCCCO/N=C\c1cccc(C(=O)O)c1,Activity,[1],inactive
same,IC50,[2],> 50 µM
same,Activity,[3],inactive
same,IC50,[4],> 10 µM
Cn1cc(NC(=O)c2cc(NC(=O)c3cc(NC(=O)c4nc(NC(=O)[C@H](N)CCNC(=O)c5nc(NC(=O)c6cc(NC(=O)c7nc(NC(=O)c8nccn8C)cn7C)cn6C)cn5C)cn4C)cn3C)cn2C)cc1C(=O)NCCCO/N=C\c1cccc(F)c1,inhibition,[5],Active
same,inhibition,[6],Active
same,ΔTm,[7],0.9 °C
Cn1cc(NC(=O)c2cc(NC(=O)c3cc(NC(=O)c4nc(NC(=O)[C@H](N)CCNC(=O)c5nc(NC(=O)c6cc(NC(=O)c7nc(NC(=O)c8nccn8C)cn7C)cn6C)cn5C)cn4C)cn3C)cn2C)cc1C(=O)NCCCO/N=C\c1cccc(C(=O)O)c1,inhibition,[5],Active
same,inhibition,[6],Active
same,ΔTm,[7],0.8 °C
NCCCO/N=C\c1cccc(C(=O)O)c1,Activity,[1],inactive
same,IC50,[2],> 50 µM
same,Activity,[3],inactive
same,IC50,[4],> 10 µM
Cn1cc(NC(=O)c2cc(NC(=O)c3nc(NC(=O)c4cc(NC(=O)[C@H](N)CCNC(=O)c5nc(NC(=O)c6cc(NC(=O)c7cc(NC(=O)c8sccc8Cl)cn7C)cn6C)cn5C)cn4C)cn3C)cn2C)cc1C(=O)NCCCO/N=C\c1cccc(C(=O)O)c1,inhibition at 10 µM,[8],80%
same,inhibition,[5],Active
same,ΔTm,[9],11.4 °C
same,inhibition at 1 µM,[10],60%
Cn1cc(NC(=O)c2cc(NC(=O)c3cc(NC(=O)c4nc(NC(=O)[C@H](N)CCNC(=O)c5cc(NC(=O)c6cc(NC(=O)c7cc(NC(=O)c8nccn8C)cn7C)cn6C)cn5C)cn4C)cn3C)cn2C)cc1C(=O)NCCCO/N=C\c1ccc(F)cc1,Activity,[11],Active
same,Ratio IC50,[12],0.7
same,IC50,[13],0.6 µM
same,inhibition,[14],Active
same,IC50,[2],0.4 µM
same,inhibition,[15],Active
same,ΔTm,[7],13.1 °C
Cn1cc(NC(=O)c2cc(NC(=O)c3cc(NC(=O)c4nc(NC(=O)[C@H](N)CCNC(=O)c5cc(NC(=O)c6cc(NC(=O)c7cc(NC(=O)c8nccn8C)cn7C)cn6C)cn5C)cn4C)cn3C)cn2C)cc1C(=O)NCCCO/N=C\c1cccc(C(=O)O)c1,Activity,[11],Active
same,Ratio IC50,[12],6.1
same,IC50,[13],0.3 µM
same,inhibition,[14],Active
same,IC50,[2],1.7 µM
same,ΔTm,[16],11.5 °C
same,inhibition,[15],Active
NCCCO/N=C\c1ccc(F)cc1,Activity,[1],inactive
same,IC50,[2],> 50 µM
same,Activity,[3],inactive
same,IC50,[4],> 10 µM
Cn1cc(NC(=O)c2cc(NC(=O)c3nc(NC(=O)c4cc(NC(=O)[C@H](N)CCNC(=O)c5nc(NC(=O)c6cc(NC(=O)c7cc(NC(=O)c8nccn8C)cn7C)cn6C)cn5C)cn4C)cn3C)cn2C)cc1C(=O)NCCCO/N=C\c1ccc(F)cc1,IC50,[2],≥ 30 µM
same,Activity,[17],<50%
same,inhibition,[18],Active
same,ΔTm,[7],3.4 °C
Cn1cc(NC(=O)c2cc(NC(=O)c3cc(NC(=O)c4nc(NC(=O)[C@H](N)CCNC(=O)c5nc(NC(=O)c6cc(NC(=O)c7nc(NC(=O)c8nccn8C)cn7C)cn6C)cn5C)cn4C)cn3C)cn2C)cc1C(=O)NCCCO/N=C\c1ccc(F)cc1,inhibition,[5],Active
same,inhibition,[6],Active
same,ΔTm,[7],0.8 °C
Cn1cc(NC(=O)c2cc(NC(=O)c3nc(NC(=O)c4cc(NC(=O)[C@H](N)CCNC(=O)c5nc(NC(=O)c6cc(NC(=O)c7cc(NC(=O)c8nccn8C)cn7C)cn6C)cn5C)cn4C)cn3C)cn2C)cc1C(=O)NCCCO/N=C\c1cccc(F)c1,IC50,[2],≥ 30 µM
same,Activity,[17],<50%
same,inhibition,[18],Active
same,ΔTm,[7],4 °C
Cn1cc(NC(=O)c2cc(NC(=O)c3nc(NC(=O)c4cc(NC(=O)[C@H](N)CCNC(=O)c5nc(NC(=O)c6cc(NC(=O)c7cc(NC(=O)c8nccn8C)cn7C)cn6C)cn5C)cn4C)cn3C)cn2C)cc1C(=O)NCCCO/N=C\c1cccc(C(=O)O)c1,Activity,[19],inactive
same,Activity,[17],<50%
same,inhibition,[18],Active
same,ΔTm,[7],2.6 °C
CN(CCCNC(=O)c1cccc(C(=O)O)c1)CCCNC(=O)c1cc(NC(=O)c2cc(NC(=O)c3cc(NC(=O)c4nc(NC(=O)[C@H](N)CCNC(=O)c5cc(NC(=O)c6cc(NC(=O)c7cc(NC(=O)c8nccn8C)cn7C)cn6C)cn5C)cn4C)cn3C)cn2C)cn1C,Ratio IC50,[12],>=5
same,IC50,[13],6 µM
same,Ratio,[20],10
same,IC50,[2],> 30 µM
same,inhibition,[21],Active
same,Activity,[17],<50%
same,ΔTm,[16],14.2 °C
Cn1cc(NC(=O)c2cc(NC(=O)c3nc(NC(=O)c4cc(NC(=O)[C@H](N)CCNC(=O)c5nc(NC(=O)c6cc(NC(=O)c7cc(NC(=O)c8sccc8Cl)cn7C)cn6C)cn5C)cn4C)cn3C)cn2C)cc1C(=O)NCCCO/N=C\c1ccc(F)cc1,inhibition at 10 µM,[8],80%
same,inhibition,[5],Active
same,ΔTm,[9],10.5 °C
same,inhibition at 1 µM,[10],60%
Cn1cc(NC(=O)c2cc(NC(=O)c3cc(NC(=O)c4nc(NC(=O)[C@H](N)CCNC(=O)c5cc(NC(=O)c6cc(NC(=O)c7cc(NC(=O)c8nccn8C)cn7C)cn6C)cn5C)cn4C)cn3C)cn2C)cc1C(=O)NCCCO/N=C\c1cccc(F)c1,Activity,[11],Active
same,IC50,[2],0.6 µM
same,ΔTm,[16],12.5 °C
same,inhibition,[15],Active
Cn1cc(NC(=O)c2cc(NC(=O)c3nc(NC(=O)c4cc(NC(=O)[C@H](N)CCNC(=O)c5nc(NC(=O)c6cc(NC(=O)c7cc(NC(=O)c8sccc8Cl)cn7C)cn6C)cn5C)cn4C)cn3C)cn2C)cc1C(=O)NCCCO/N=C\c1cccc(F)c1,inhibition at 10 µM,[8],80%
same,inhibition,[5],Active
same,ΔTm,[9],9.4 °C
same,inhibition at 1 µM,[10],60%
CC(=O)NCCCO/N=C\c1ccc(F)cc1,Activity,[1],inactive
same,IC50,[2],> 50 µM
same,Activity,[3],inactive
same,IC50,[4],> 10 µM
